# Measured values from different studies.
# Target: Serine/threonine-protein kinase 38-like (STK38L, Homo sapiens, UniProt Q9Y2H1)
SMILES,observed,technique,concentration,remaining binding [%]
Cc1nccc(COC(=O)N2C[C@@H]3[C@@H](CNC(=O)c4ccc5[nH]nnc5c4)[C@@H]3C2)n1,cell-free assay,competition with immobilised ligand,1 µM,70
Nc1ncc2c(n1)-c1c([nH]c3ccc(C#CC4CC4)cc13)CCCC2,binding,competition with immobilised ligand,1 µM,100
COc1cnc(Nc2cccc(S(N)(=O)=O)c2)nc1N1CCN(c2ccccc2)CC1,binding,competition with immobilised ligand,1 µM,96
O=C(NCC1CCOCC1)c1n[nH]cc1NC(=O)c1c(F)cccc1F,binding,competition with immobilised ligand,1 µM,87
F[C@@H]1CCN(c2nccc(-c3cnn4ncccc34)n2)C1,binding,,1 µM,100
CCN1CCN(Cc2ccc(C(=O)Nc3ccc(C)c(Oc4ccc5c(c4)CC(=O)N5)c3)cc2C(F)(F)F)CC1,binding,competition with immobilised ligand,1 µM,100
COc1ccc2c(c1)O[C@@H](c1ccc(OC)c(OC)c1)C[C@H]2NC(=O)C1(c2ccc3c(c2)OC(F)(F)O3)CC1,cell-free assay,competition with immobilised ligand,1 µM,100
CN(CCCC(F)(F)F)c1nccc(-c2cnn3ncccc23)n1,binding,,1 µM,100
C[C@@H](c1ccc(-n2cnc3c(N)ncnc32)cc1)N1CCc2nn(C)c(Cc3ccccc3)c2C1=O,binding,competition with immobilised ligand,0.1 µM,80
COc1ccc2cc(OCC3(C(=O)O)CN(C(=O)c4ccc(F)cc4)C3)ccc2c1,binding,competition with immobilised ligand,1 µM,86
CC1CCCN1c1nccc(-c2cnn3ncccc23)n1 (stereo not shown),binding,,1 µM,100
O=C(c1ccc(Nc2nccc(-c3cc4ccccc4s3)n2)cc1)N1CCC(N2CCCC2)CC1,binding,competition with immobilised ligand,1 µM,94
CN(c1nccc(-c2cnn3ncccc23)n1)C1CC1,binding,,1 µM,100
O=C(c1ccc(Nc2ncc(Cl)c(-c3cc4ccccc4s3)n2)cc1)N1CCC(N2CCCC2)CC1,binding,competition with immobilised ligand,1 µM,74
COc1cccc(CNC(=O)c2nc3scc(COCc4ccc(C(=O)O)cc4)c3c(=O)[nH]2)c1,cell-free assay,competition with immobilised ligand,1 µM,87.7
C[C@@H]1CCN(c2nccc(-c3cnn4ncccc34)n2)C1,binding,,1 µM,100
CC1=C(C#N)[C@@H](c2ccc3[nH]nc(C)c3c2)C(C#N)=C(c2ccc(Cl)cc2)N1,binding,competition with immobilised ligand,1 µM,100
N[C@H]1CCN(c2nccc(-c3cnn4ncccc34)n2)C1,binding,,1 µM,100
O=S(=O)(NC1CCC(c2cc(F)ccc2F)(S(=O)(=O)c2ccc(Cl)cc2)CC1)C(F)(F)F (stereo not shown),binding,competition with immobilised ligand,1 µM,75
FC(F)(F)Oc1cccc(-c2cnc3ccc(-c4ccncc4)nn23)c1,cell-free assay,competition with immobilised ligand,5 µM,89
Cc1cnc(Nc2ccc(C(=O)N3CCC(N4CCCC4)CC3)cc2)nc1-c1cc2ccccc2s1,binding,competition with immobilised ligand,1 µM,100
O=C(NC[C@@H]1[C@H]2CN(C(=O)OCc3cc(C(F)(F)F)cc(C(F)(F)F)c3)C[C@@H]12)c1ccc2[nH]nnc2c1,cell-free assay,competition with immobilised ligand,1 µM,45
